The source of these data is ChEMBL document CHEMBL1138362, “Dihydro-alkylthio-benzyl-oxopyrimidines as inhibitors of reverse transcriptase: synthesis and rationalization of the biological data on both wild-type enzyme and relevant clinical mutants” (J Med Chem, 2007).

For experiment [1], the system named is Human immunodeficiency virus 1 [K103N]. Nature of the experiment: Antiviral activity against HIV1 reverse transcriptase K103N mutant.
Experiment [2] deals with Human immunodeficiency virus 1. Nature of the experiment: Antiviral activity against wild type HIV1 NL4-3 in MT4 cells after 5 days by MTT method. In kind it is functional, organism-based. The note with it: Human immunodeficiency virus 1, NL4-3, MT4, 120 h. An outline of the steps: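 MT-4 lymphoid cells, infected with HIV-1 or mock-infected (for cytotoxicity), held with a range of drug concentrations; viable cells scored at day 5 post-infection by tetrazolium (MTT) colorimetry.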

Experiment [3] relates to Human immunodeficiency virus 1. Nature of the experiment: Antiviral activity against HIV1 with reverse transcriptase Y181C mutation in MT4 cells after 5 days by MTT method. Format: functional, organism-based. The note with it: Human immunodeficiency virus 1, MT4, 120 h. (In general: Tetrazolium dyes change colour on reduction, which living cells bring about.)
The test system of experiment [4] is Human immunodeficiency virus 1. Nature of the experiment: Antiviral activity against HIV1 with reverse transcriptase K103N mutation in MT4 cells after 5 days by MTT method. The note with it: Human immunodeficiency virus 1, MT4, 120 h. In kind it is functional, organism-based. The essentials: (§1)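 MT-4 cells from the NIH AIDS Reagent Program were infected with mutant HIV-1 (K103N or Y188L, from the MRC Centralised Facility) in the presence of graded drug concentrations. Mock-infected cells were used for cytotoxicity. Viable cells were counted by MTT colorimetry at day 5 post-infection.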

The test system of experiment [5] is Human immunodeficiency virus 1. Nature of the experiment: Antiviral activity against HIV1 with reverse transcriptase IRLL98 mutation in MT4 cells after 5 days by MTT method relative to wild type NL4-3. In kind it is functional.
Experiment [6] has as its target Human immunodeficiency virus type 1 reverse transcriptase (Human immunodeficiency virus 1) (UniProt Q72547). Put plainly: Antiviral activity against wild type HIV1 reverse transcriptase.
The test system of experiment [7] is Human immunodeficiency virus 1. Put plainly: Antiviral activity against HIV1 with reverse transcriptase Y188L mutation in MT4 cells after 5 days by MTT method. In kind it is functional, organism-based. Particulars: Human immunodeficiency virus 1, MT4, 120 h. An outline of the steps: as §1
Experiment [8] relates to Human immunodeficiency virus type 1 reverse transcriptase (Human immunodeficiency virus 1), Q72547 [Y181I]. Nature of the experiment: Antiviral activity against HIV1 reverse transcriptase Y181I mutant.

One may read the EC50 as the midpoint of the concentration-response curve. Regarding `Cc1c(Cc2c(F)cccc2F)nc(SCc2ccc3c(c2)OCO3)[nH]c1=O`, the ID50 in experiment [1], in experiment [6] and in experiment [8] was > 20 µM each time. In addition, the EC50 is 0.15 µM in experiment [2], 1.32 µM in experiment [3], 10.2 µM in experiment [4] and > 62.2 µM in experiment [7]. In experiment [5], this molecule yielded a Fold change of 1.8.

`COc1ccc(CSc2nc(Cc3c(F)cccc3F)c(C)c(=O)[nH]2)cc1OC`: the ID50 in experiment [1] was > 20 µM; in experiment [6], 0.5 µM; in experiment [8], > 20 µM. Further, the EC50 in experiment [2] was 0.2 µM; in experiment [3], 0.74 µM; in experiment [4] it was 9.33 µM; in experiment [7] it was > 39.7 µM. Further, in experiment [5], the Fold change is listed as 1.5.

`COC(=O)c1ccc(CSc2nc(Cc3c(F)cccc3F)c(C)c(=O)[nH]2)cc1`: the ID50 was > 20 µM in experiment [1], 0.5 µM in experiment [6] and > 20 µM in experiment [8]. Further, the EC50 in experiment [2] was 0.142 µM; in experiment [3], 1.35 µM; in experiment [4] it was 11.2 µM; in experiment [7], > 34.1 µM. In experiment [5], the Fold change came out at 6.9.

Regarding `Cc1cn([C@H]2C[C@H](N=[N+]=[N-])[C@@H](CO)O2)c(=O)[nH]c1=O` [ZIDOVUDINE], the Fold change in experiment [5] came out at 3.

`CCc1c(Cc2c(F)cccc2F)nc(SCc2ccc(C#N)cc2)[nH]c1=O`: the ID50 in experiment [1] was 7.5 µM; in experiment [6], 0.17 µM; in experiment [8] it was > 20 µM. In addition, the concentration giving a half-maximal response (EC50) in experiment [2] was 0.075 µM; in experiment [3], 1.33 µM; in experiment [4], 7.78 µM; in experiment [7], > 63 µM. The same molecule had a Fold change in experiment [5] of 45.3.

As to `CCc1c(Cc2c(Cl)cccc2Cl)nc(SCc2ccc(C#N)cc2)[nH]c1=O`, the ID50 in experiment [1] was > 20 µM; in experiment [6] it was 0.1 µM; in experiment [8], > 20 µM. The concentration for a half-maximal effect (EC50) is 0.044 µM in experiment [2], 3.05 µM in experiment [3], 8.84 µM in experiment [4] and > 58.1 µM in experiment [7]. The Fold change in experiment [5] is on record as 194.

Turning to `Cc1c(Cc2c(Cl)cccc2Cl)nc(SCC(=O)c2ccc(C#N)cc2)[nH]c1=O`, the ID50 is > 20 µM in experiment [1], 0.2 µM in experiment [6] and > 20 µM in experiment [8]. The EC50 in experiment [2] was 1.08 µM; in experiment [3] it was 1.31 µM; in experiment [4], 12.2 µM; in experiment [7], > 56.3 µM. Besides, the Fold change in experiment [5] is 3.2.

Consider `Cc1ccnc2c1NC(=O)c1cccnc1N2C1CC1` [NEVIRAPINE], for which the Fold change in experiment [5] stood at 144.

For `CCc1c(Cc2c(Cl)cccc2Cl)nc(SCc2ccc(OC)cc2)[nH]c1=O`, the ID50 in experiment [1] was 7.6 µM; in experiment [6], 0.032 µM; in experiment [8], > 20 µM. The EC50 in experiment [2] is 0.0022 µM; in experiment [3] it was 0.83 µM; in experiment [4], 6.99 µM; in experiment [7], > 57.5 µM.

For the molecule `COc1ccc(COCCSc2nc(C(C)c3c(F)cccc3F)c(C)c(=O)[nH]2)cc1` (stereo unspecified), the ID50 is 9.94 µM in experiment [1], 0.0082 µM in experiment [6] and > 20 µM in experiment [8]. Also, the half-maximal effective concentration (EC50) was determined as 0.0011 µM in experiment [2], 0.65 µM in experiment [3], 0.92 µM in experiment [4] and 0.32 µM in experiment [7].

Consider `Cc1c(Cc2c(F)cccc2F)nc(SCC(=O)c2ccc(Cl)cc2)[nH]c1=O`, for which the ID50 in experiment [1] is > 20 µM; in experiment [6], 7.5 µM; in experiment [8], > 20 µM. The EC50 is 3.76 µM in experiment [2], 3.69 µM in experiment [3], > 59.5 µM in experiment [4] and > 59.5 µM in experiment [7].

Turning to `Cc1c(C(C)c2c(F)cccc2F)nc(SC/C=C/c2ccc([N+](=O)[O-])cc2)[nH]c1=O` (stereo unspecified), the ID50 in experiment [1] is > 20 µM; in experiment [6], 0.283 µM; in experiment [8] it was > 20 µM. Besides, the EC50 in experiment [2] is 0.14 µM; in experiment [3], > 11.3 µM; in experiment [4], > 11.3 µM; in experiment [7] it was > 11.3 µM.

`O=C1Nc2ccc(Cl)cc2C(C#CC2CC2)(C(F)(F)F)O1` (single isomer, unassigned) [EFAVIRENZ] came in with a Fold change in experiment [5] of 300.

For the molecule `COc1ccc(/C=C/CSc2nc(Cc3c(F)cccc3F)c(C)c(=O)[nH]2)cc1`, the figures for the ID50 in experiment [1], in experiment [6] and in experiment [8] were > 20 µM, 0.25 µM and > 20 µM, respectively. The EC50 in experiment [2] is 0.043 µM; in experiment [3] it was > 3.93 µM; in experiment [4], > 3.93 µM; in experiment [7], > 3.93 µM.
